# SR-BI uptake up = SR-BI HDL lipid transfer activation | CHO ldlA[mSR-BI] cells, DiI-HDL uptake fluorescence, 3 h; 100 = double the neutral-control signal | activation, % at 12.5 µM | 0.096% of 320,000 active;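 active = mean replicate activation of at least 60% and every replicate at or above 60%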;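 also: 0% = median plate neutral-control signal and 100% = twice that signal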
#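 Material: SR-BI-overexpressing, LDLR-lacking CHO cells; schedule: compound exposure 3 h, 37 °C; reagent: DiI-labelled HDL at 10 µg/mL final; technique: bottom-read fluorescence, 550/595 nm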
# SMARCA2 activ = activators of SMARCA2 function | MG213 cells, MMTV-luciferase reporter, dexamethasone, overnight | activation, % at 9.1 µM | 1% of 370,000 active; in the data active = activation above about 7.8%;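 also: 0% = vehicle wells and 100% = reference activator wells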
# AHR act = human AHR activation; P35869; AHR-responsive luciferase reporter cells, luminescence; activation, % at 5 µM; 2.5% of 320,000 active; in the data active = activation above about 47%;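 also: 0% = vehicle wells and 100% = reference agonist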
# Target sequence (P35869 whole entry, looked up): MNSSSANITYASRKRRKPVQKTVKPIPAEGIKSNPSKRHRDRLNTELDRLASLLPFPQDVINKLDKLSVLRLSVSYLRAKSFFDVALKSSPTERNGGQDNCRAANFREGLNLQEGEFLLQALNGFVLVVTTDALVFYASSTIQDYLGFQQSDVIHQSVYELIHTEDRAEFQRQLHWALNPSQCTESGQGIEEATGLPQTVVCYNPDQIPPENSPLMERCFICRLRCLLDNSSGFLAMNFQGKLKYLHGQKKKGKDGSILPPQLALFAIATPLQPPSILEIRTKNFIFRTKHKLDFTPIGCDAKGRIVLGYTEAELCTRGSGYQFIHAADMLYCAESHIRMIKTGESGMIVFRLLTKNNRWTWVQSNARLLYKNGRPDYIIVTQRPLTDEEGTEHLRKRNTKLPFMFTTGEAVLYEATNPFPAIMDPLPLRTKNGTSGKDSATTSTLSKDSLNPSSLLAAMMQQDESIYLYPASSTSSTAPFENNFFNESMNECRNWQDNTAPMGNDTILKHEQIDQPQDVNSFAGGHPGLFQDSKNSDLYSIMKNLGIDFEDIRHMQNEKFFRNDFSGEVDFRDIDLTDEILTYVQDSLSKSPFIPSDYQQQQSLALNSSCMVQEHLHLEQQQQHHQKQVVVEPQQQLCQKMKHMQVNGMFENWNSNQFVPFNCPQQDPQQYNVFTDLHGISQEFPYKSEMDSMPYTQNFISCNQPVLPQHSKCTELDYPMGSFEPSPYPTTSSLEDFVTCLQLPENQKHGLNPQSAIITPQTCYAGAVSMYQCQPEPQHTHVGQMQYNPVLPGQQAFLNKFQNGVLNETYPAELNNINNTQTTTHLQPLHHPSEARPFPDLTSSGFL
# SR-BI HDL uptake = mouse SR-BI HDL lipid transfer inhibition; 0.96% of 320,000 active; inhibition, % at 12.5 µM; Q61009; ldlA[mSR-BI] CHO cells, DiI-HDL uptake fluorescence, 3 h;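 active = mean replicate inhibition of at least 70% and a set share of replicates each scoring 70 or more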;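 also: 0% = median of neutral control wells and 100% = median of positive control wells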
# Hep lipid drop = modulators of hepatic lipid droplet formation; AML12 mouse hepatocytes, oleate lipid droplets, BODIPY imaging; inhibition, % at 6.5 µM; 0.4% of 240,000 active; AID 1656;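 active = lipid droplet intensity inhibited by at least 50%, with more than 500 cells counted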
#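 Test system: AML12 hepatocytes (mouse); reagent: oleate loading, 100 µM; dosing: one dose, 6.5 µM compound; incubation: overnight exposure; signal: fluorescence imaging, 20x objective, two fields per well; read-out basis: % inhibition of corrected integrated BODIPY droplet signal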
# CR mimetic SO = caloric restriction mimetics inhibiting age-related superoxide in yeast. S. cerevisiae aged cells, superoxide DHE fluorescence; hits give low values. superoxide response (% of plate mean), % at 10 µM. 0.18% of 330,000 active;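 active = superoxide response under a set limit, about three screen SD below normal, cut at about 65% in these data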;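 also: yeast aged for seven days with compound at 30 °C before DHE staining; 100% = average MFI of all compound-treated wells on the plate with controls excluded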
# Numbers without * were called inactive; i = inactive; x = no result shown. A selection: hits, their analogues and other compounds. The true share with any hit is near 4.3%.
SMILES,SR-BI uptake up,SMARCA2 activ,AHR act,SR-BI HDL uptake,Hep lipid drop,CR mimetic SO
Cc1ccc2[nH]c(C)c(/C=N/Nc3nc4ccccc4s3)c2c1,-122,-2,65*,122*,x,94
COc1ccc(C=C(c2ccc(OC)cc2)c2ccc(OC)cc2)cc1,-72,-2,7,72*,-2,101
Cc1cccc(C)c1NC(=O)C1CCCN1S(=O)(=O)c1cccc2cccnc12 (configuration not stated),x,2,x,x,x,x
COc1cc(CCC(=O)Nc2cc(C)cc(C)c2)cc(OC)c1OC,-83,1,0,83*,1,110
O=C1CC(c2ccccc2)CC(O)=C1C=Nc1cccc(Cl)c1 (configuration not stated),2,1,48*,-2,-8,86
Cc1ccc(C(C)C)c(OCc2ccc(C(=O)N/N=C/c3ccc(O)c(O)c3)cc2)c1,-82,-10,-8,82*,2,96
CCOC(=O)[C@]12CCCC3=C1N(CCC3)C(=O)[C@@H](CC(=O)NCc1ccc(C)o1)C2,x,2,x,x,x,x
Cc1cccc(OCC(=O)Nc2ccc3c(c2)nc(CCN2CCN(c4ccccn4)CC2)n3C)c1,-73,-2,1,73*,0,109
O=c1[nH]c(CSc2nc3ccccc3[nH]2)nc2c1cnn2-c1ccccc1,-8,-3,1,8,-3,98
CCCc1cc(=O)oc2cc(OC(C)C(=O)NCCCn3ccnc3)ccc12 (configuration not stated),2,7.9*,6,-2,-16,117
CNc1nc(-c2ccccc2)nnc1C(F)(F)F,15,1,19,-15,16,96
CCOc1ccccc1/C=C/c1onc(C)c1S(=O)(=O)N1CCC(C(=O)NC(C)C)CC1,-51,-1,4,51,12,92
Cc1cc(NC(=S)NC(=O)C2CC2)ccc1Br,10,7,106*,-10,1,81
COc1cc(NC(=O)c2c(Cl)cnn2C)c(OC)cc1Cl,-68,-3,4,68,3,90
O=C(Nc1nc(-c2ccccc2)cs1)c1cccs1,x,0,4,x,x,90
COc1cccc(N2CC(O)=C(c3nc4ccccc4s3)C2=N)c1,-22,-1,57*,22,0,106
Cc1cc(C(C)C)n2c(nc3ccccc32)c1C#N,x,x,32,x,9,91
O=C(NCc1ccccc1)[C@@H]1CCCN1C(=O)[C@H]1CCCN1C(=O)c1cc(F)cc(F)c1,x,-2,x,x,x,x
COc1cc(NC(=O)c2cccs2)c(OC)cc1NC(=O)c1cccs1,-27,x,57*,27,0,108
COc1cc(NC(=O)c2ccccc2F)ccc1NC(=O)c1cc2ccccc2o1,-87,-3,x,87*,5,96
O=S1(=O)c2ccc(Br)cc2OC[C@H](c2ccccc2)N1Cc1ccccc1,x,0,x,x,x,x
Cn1c(C(=O)O)cc2cc(F)ccc21,19,-2,54*,-19,-18,118
Cc1cc(C)nc(SCC(=O)N/N=C\c2sccc2C)n1,-24,-2,63*,24,x,93
Cc1cccc(C(=O)N[C@H](C(=O)Nc2nnc(C3CC3)s2)C(C)C)c1,0,-3,2,0,8,103
COc1ccc(Nc2nc(N)nc(C(F)(F)F)n2)c(OC)c1,-6,0,76*,6,4,96
SMILES,SR-BI uptake up,SMARCA2 activ,AHR act,SR-BI HDL uptake,Hep lipid drop,CR mimetic SO
CCc1cc(=O)oc2cc3occ(C)c3cc12,-19,1,36,19,10,86
CCOC(=O)c1c(NC(=O)CCN2C(=O)c3ccccc3C2=O)sc(C(=O)OC(C)C)c1C,-73,-1,-4,73*,x,100
CC[C@@H](CCC(=O)N(c1ccccc1)c1ccccc1)c1ccc(C)cc1,x,-6,x,x,x,x
CCOC(CNC(=O)c1cc2c(=O)n(CC)c3ccccc3c2s1)OCC,-82,-1,-1,82*,7,97
Cc1ccc(NC(=O)Cc2ccc(F)cc2)c(S(=O)(=O)N2CCOCC2)c1,x,-6,x,x,x,x
O=C(c1csc2c1CCCC2)n1cccn1,x,-1,5,x,x,60*
O=C(NC1CC1)C(=O)c1c[nH]c2ccccc12,11,-1,63*,-11,-12,100
CCOC(=O)Cc1cc(=O)n2[nH]c(-c3ccc(Cl)cc3)cc2n1,15,0,40,-15,-14,103
C#CCNC(=O)C[C@H]1C[C@@]2(C(=O)OC)C(=C[C@H](C(C)C)O[C@@H]2C2CC2)N(Cc2ccc(Cl)cc2Cl)C1=O,x,-2,x,x,x,x
Cc1c(-c2cc(Br)ccc2O)nc2cc3c(cc2c1C)OCO3,-4,0,63*,4,x,105
O=[N+]([O-])c1cccc(C(=Nc2cccc(Cl)c2)NO)c1,-11,-1,88*,11,-5,93
O=C(N/N=C/c1cccnc1)c1ccccc1Cl,x,2,6,x,-4,125
CCCC(=O)Nc1nn(C)c2nc3ccc(C)cc3cc12,-22,1,7,22,17,96
COC(=O)[C@]12C[C@H](CC(=O)NCc3ccc(C)o3)C(=O)N(CCc3ccc(OC)c(OC)c3)C1=C[C@H](C1CCCC1)O[C@@H]2C,x,4,x,x,x,x
Cc1nn(-c2ccccc2)c(C)c1/C=N/NC(=O)CSc1nnc(SCc2cccc3ccccc23)s1,-73,-2,3,73*,17,85
COc1ccc(-c2csc(NC(=O)CSc3nc(SC)ns3)n2)cc1,-41,-1,58*,41,-4,120
CC(=O)n1cc([C@H]2C=C(C(=O)Nc3ccccc3)O[C@@H](OCCCCO)C2)c2ccccc21,-25,2,36,25,-4,104
Cc1[nH]n(-c2ccccc2)c(=O)c1N=Nc1ccc(C#N)cc1,-23,0,30,23,0,103
O=C(NCc1cccs1)C1CCN(S(=O)(=O)c2ccc([N+](=O)[O-])cc2)CC1,x,-4,x,x,x,x
COc1ccc(-c2cc(C(=O)N3CCCCCC3)c3ccccc3n2)cc1OC,x,0,x,x,x,x
O=C1CNCc2[nH]c3ccccc3c2N1c1ccccc1,-1,-1,54*,1,12,91
COC(=O)[C@@H](Cc1ccccc1)NC(=O)[C@H]1O[C@@H](n2cnc3c(=O)[nH]c(N)nc32)[C@H](O)[C@@H]1O,x,0,x,x,x,x
O=C(Nc1nc2c(s1)CCCC2)c1cc(-c2ccc3c(c2)OCO3)nc2ccccc12,x,x,57*,x,6,97
O=C(OCc1ccc([N+](=O)[O-])cc1)c1ccc(N2CCCC2)c([N+](=O)[O-])c1,-7,-1,3,7,-2,112
C=CCC12C=C(OC)C(=O)C(C1=O)C1c3ccccc3CC12 (configuration not stated),x,-1,x,x,x,x
Cn1cnc2cc(NCc3cccs3)ccc21,4,0,50*,-4,2,97

# Assay outcomes (PubChem)
